Data set [1] concerns Human immunodeficiency virus 1. In words: Antiviral activity against HIV1 3B infected in human MT2 cells assessed as protection against virus-induced cytopathogenicity by MTT assay. The class given is functional, organism-based.
The test system of data set [2] is Human immunodeficiency virus 1. In words: Antiviral activity against HIV1 isolate 89.6 infected in human PM1 cells expressing CCR5 assessed as protection against virus-induced cytopathogenicity by MTT assay. The class given is functional, organism-based. To be noted: Human immunodeficiency virus 1, isolate 89.6, PM1. The gist of the method:
(§1)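 Cells were PM1/CCR5 infected with HIV-1, with viability read by MTT. IC50 is the compound concentration giving 50% protection against virus-induced cytopathogenicity. Values are means with standard deviation from at least three independent experiments.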
On the technique in general: Damage to the host cells serves as the signal in cytopathic effect assays.

Data set [3] relates to Human immunodeficiency virus 1. The data set can be described thus: Antiviral activity against HIV1 3B infected in human PM1 cells expressing CCR5 assessed as protection against virus-induced cytopathogenicity by MTT assay. The class given is functional, organism-based. The note with it: Human immunodeficiency virus 1, 3B. An outline of the steps: as §1
Data set [4] in a line: Cytotoxicity against human PM1 cells expressing CCR5 by MTT assay. The class given is cell-based. An outline of the steps: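 Mock-infected PM1/CCR5 cells were exposed to compound, with viability read by MTT. CC50 is the concentration that reduces viability by 50%. Values are means with standard deviation from at least three independent experiments.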
On the technique in general: Tetrazolium dyes change colour on reduction, which living cells bring about.

Data set [5] is described as follows: Selectivity index, ratio of CC50 for human PM1 cells expressing CCR5 to IC50 for HIV1 MNA. The class given is functional.
Data set [6] relates to Human immunodeficiency virus 1. In words: Antiviral activity against HIV1 MNA infected in human PM1 cells expressing CCR5 assessed as protection against virus-induced cytopathogenicity by MTT assay. The class given is functional, organism-based. To be noted: Human immunodeficiency virus 1, MNA. An outline of the steps: as §1
The next data set has as its system PM1. In words: Inhibition of CD4-induced monoclonal antibody 4C11 binding to HIV1 JR-FL infected in human PM1 cells expressing CCR5 at 100 uM after 15 mins by FACS analysis (reference value: 27.60). For orientation: A flow cytometer gives signals particle by particle.
Data set [7] concerns the target C-X-C chemokine receptor type 4 (Homo sapiens, UniProt P61073). The data set can be described thus: Displacement of [125I]-SDF-1-alpha from CXCR4 expressed in CHO cells. The class given is cell-based.
The nature of data set [8]: Cytotoxicity against human MT2 cells by MTT assay. The class given is cell-based.
For data set [9], the system named is Human immunodeficiency virus 1. In words: Antiviral activity against HIV1 MTA infected in human PM1 cells expressing CCR5 assessed as protection against virus-induced cytopathogenicity by MTT assay. The class given is functional, organism-based. The note with it: Human immunodeficiency virus 1, MTA. An outline of the steps:
as §1

The nature of data set [10]: Selectivity index, ratio of CC50 for human MT-2 cells to IC50 for HIV1 IIIB.
Where [11] appears, read: Human immunodeficiency virus 1, 3B, MT2.

For orientation: IC50 means the point on the concentration scale where inhibition reaches its midpoint. By CC50 is commonly meant the concentration that lowers cell viability or growth by half. A word on the EC50: it is the concentration that produces a half-maximal response. Read a low EC50 as an effect from little substance.

C-X-C chemokine receptor type 4, sequence (P61073 whole entry): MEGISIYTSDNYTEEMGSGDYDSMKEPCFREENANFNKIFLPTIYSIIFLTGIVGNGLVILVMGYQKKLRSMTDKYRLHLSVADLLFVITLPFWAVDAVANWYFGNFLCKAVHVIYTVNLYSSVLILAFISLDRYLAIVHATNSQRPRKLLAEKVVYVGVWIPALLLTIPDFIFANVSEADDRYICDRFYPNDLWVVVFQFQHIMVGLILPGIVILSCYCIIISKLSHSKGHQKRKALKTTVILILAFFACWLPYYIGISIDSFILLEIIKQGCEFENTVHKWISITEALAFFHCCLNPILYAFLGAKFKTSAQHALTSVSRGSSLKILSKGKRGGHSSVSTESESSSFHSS

In the case of `CC1(C)CC(NC(=O)C(=O)Nc2ccc(Cl)cc2)CC(C)(C)N1`, the half-inhibitory concentration (IC50) in [1] (setting [11]) turned out to be 2.1 µM; in [2], 10 µM; in [3], 8 µM; in [6] it was 12 µM. Besides, in data set [4], the CC50 was 110 µM. Also, the “Selectivity Index” value in [5] was 19.2. In the data set on PM1, the RFU worked out at 18.4.

`N=C(N)NCCC[C@H](NC(=O)[C@@H]1CSSC[C@H](NC(=O)[C@H](Cc2ccc3ccccc3c2)NC(=O)[C@H](CCCNC(=N)N)NC(=O)[C@H](CCCNC(=N)N)NC(=O)c2ccc(F)cc2)C(=O)N[C@@H](Cc2ccc(O)cc2)C(=O)N[C@@H](CCCNC(N)=O)C(=O)N[C@@H](CCCNC(=N)N)C(=O)N[C@H](CCCCNC(=O)CCC(=O)NCCCCCCCCN2CCC(NC(=O)C(=O)Nc3ccc(Cl)cc3)CC2)C(=O)N2CCC[C@H]2C(=O)N[C@@H](Cc2ccc(O)cc2)C(=O)N[C@@H](CCCNC(=N)N)C(=O)N[C@@H](CCCNC(N)=O)C(=O)N1)C(N)=O` [listing 1 of 2 here]: the midpoint of the response in [7], the EC50, lay at 0.0071 µM. Also, the IC50 in data set [1] (mt2) came to 0.0353 µM. Also, half-maximal cytotoxicity in [8] (CC50) was put at 8.6 µM.

For the compound `CC(C)C(=O)N1CCC(NC(=O)C(=O)Nc2ccc(Cl)cc2)CC1`, the IC50 in data set [3] was more than 100 µM. Moreover, the CC50 in data set [4] is 45 µM. In the data set on PM1, this compound yielded an RFU of 8.27.

As to `CN1CCC(NC(=O)C(=O)Nc2ccc(Cl)cc2)CC1`, the results for the IC50 in [2] and in [3] were more than 100 µM and 67 µM, respectively. In addition, in [4], the 50% cytotoxic concentration (CC50) is more than 300 µM. The compound further returned an RFU with PM1 of 33.6.

As for `Cc1cn([C@H]2C[C@H](N=[N+]=[N-])[C@@H](CO)O2)c(=O)[nH]c1=O` [ZIDOVUDINE], the IC50 in data set [1] (setting [11]) came out at 0.0493 µM.

`O=C(Nc1ccc(Br)cc1)C(=O)NC1CCNCC1`: the midpoint of cytotoxicity in data set [4], the CC50, lay at 50 µM. Moreover, the half-inhibitory concentration (IC50) in data set [6] worked out at 6 µM. Besides, in the data set with PM1, the RFU stood at 52.3.

For the compound `CC(=O)N1CCC(NC(=O)C(=O)Nc2ccc(Cl)cc2)CC1`, the IC50 in [2] and in data set [3] was more than 100 µM in each case. The compound also yielded a CC50 in data set [4] of more than 300 µM. The compound also came in with an RFU in the data set with PM1 of 29.1.

`CC1(C)CC(NC(=O)C(=O)Nc2ccc(Br)cc2)CC(C)(C)N1`: the CC50 in [4] was 93 µM.

In data set [4], `O=C(Nc1ccc(Cl)cc1)C(=O)NC1CCNCC1` gave a CC50 of 100 µM. For the same compound, the IC50 in [6] was 8 µM. For the same compound, the RFU in the data set on PM1 is 49.9.

As for `O=C(O)CN1CCC(NC(=O)C(=O)Nc2ccc(Cl)cc2)CC1`, in data set [3], the IC50 was more than 100 µM. Besides, the CC50 in [4] was determined as 260 µM. This compound also had an RFU with PM1 of 11.9.

Turning to `NC(=O)NCCC[C@@H]1NC(=O)[C@H](CCCN=C(N)N)NC(=O)[C@H](Cc2ccc(O)cc2)NC(=O)[C@@H]2CCCN2C(=O)[C@@H](CCCCNC(=O)CCC(=O)NCCCCCCN2CCC(NC(=O)C(=O)Nc3ccc(Cl)cc3)CC2)NC(=O)[C@H](CCCN=C(N)N)NC(=O)[C@H](CCCNC(N)=O)NC(=O)[C@H](Cc2ccc(O)cc2)NC(=O)[C@@H](NC(=O)[C@H](Cc2ccc3ccccc3c2)NC(=O)[C@H](CCCN=C(N)N)NC(=O)[C@H](CCCN=C(N)N)NC(=O)c2ccc(F)cc2)CSSC[C@@H](C(=O)N[C@@H](CCCN=C(N)N)C(N)=O)NC1=O` [listing 1 of 2 here], the EC50 in [7] amounted to 0.0187 µM. The IC50 in data set [1] (setting [11]) worked out at 0.0365 µM. For the same compound, half-maximal cytotoxicity in [8] (CC50) was put at 8 µM.

As to `CC(C)CN1CCC(NC(=O)C(=O)Nc2ccc(Cl)cc2)CC1`, the IC50 in data set [9] was 28 µM; in [3] it was more than 100 µM. The compound also had a CC50 in data set [4] of more than 300 µM. The compound also registered an RFU in the data set on PM1 of 15.1.

In data set [4], `Cc1ccc(NC(=O)C(=O)NC2CC(C)(C)NC(C)(C)C2)cc1` gave a CC50 of 210 µM. In addition, the IC50 in data set [6] is 15 µM. This compound returned an RFU in the data set with PM1 of 8.66.

On to `N=C(N)NCCC[C@H](NC(=O)[C@@H]1CSSC[C@H](NC(=O)[C@H](Cc2ccc3ccccc3c2)NC(=O)[C@H](CCCNC(=N)N)NC(=O)[C@H](CCCNC(=N)N)NC(=O)c2ccc(F)cc2)C(=O)N[C@@H](Cc2ccc(O)cc2)C(=O)N[C@@H](CCCNC(N)=O)C(=O)N[C@@H](CCCNC(=N)N)C(=O)N[C@H](CCCCNC(=O)CCC(=O)NCCCCN2CCC(NC(=O)C(=O)Nc3ccc(Cl)cc3)CC2)C(=O)N2CCC[C@H]2C(=O)N[C@@H](Cc2ccc(O)cc2)C(=O)N[C@@H](CCCNC(=N)N)C(=O)N[C@@H](CCCNC(N)=O)C(=O)N1)C(N)=O` [listing 1 of 2 here], for which the “Selectivity Index” value in data set [10] was 169.

Regarding `Cc1ccc(NC(=O)C(=O)NC2CCNCC2)cc1`, the CC50 in data set [4] was 190 µM. Besides, the half-inhibitory concentration (IC50) in [6] came out at 20 µM. In the data set on PM1, the RFU was determined as 46.

Turning to `N=C(N)NCCC[C@H](NC(=O)[C@@H]1CSSC[C@H](NC(=O)[C@H](Cc2ccc3ccccc3c2)NC(=O)[C@H](CCCNC(=N)N)NC(=O)[C@H](CCCNC(=N)N)NC(=O)c2ccc(F)cc2)C(=O)N[C@@H](Cc2ccc(O)cc2)C(=O)N[C@@H](CCCNC(N)=O)C(=O)N[C@@H](CCCNC(=N)N)C(=O)N[C@H](CCCCNC(=O)CCC(=O)NCCCCCCCCN2CCC(NC(=O)C(=O)Nc3ccc(Cl)cc3)CC2)C(=O)N2CCC[C@H]2C(=O)N[C@@H](Cc2ccc(O)cc2)C(=O)N[C@@H](CCCNC(=N)N)C(=O)N[C@@H](CCCNC(N)=O)C(=O)N1)C(N)=O` [listing 2 of 2 here], in data set [10], the “Selectivity Index” value worked out at 244.

The compound `N=C(N)NCCC[C@H](NC(=O)[C@@H]1CSSC[C@H](NC(=O)[C@H](Cc2ccc3ccccc3c2)NC(=O)[C@H](CCCNC(=N)N)NC(=O)[C@H](CCCNC(=N)N)NC(=O)c2ccc(F)cc2)C(=O)N[C@@H](Cc2ccc(O)cc2)C(=O)N[C@@H](CCCNC(N)=O)C(=O)N[C@@H](CCCNC(=N)N)C(=O)N[C@H](CCCCNC(=O)CCC(=O)NCCCCN2CCC(NC(=O)C(=O)Nc3ccc(Cl)cc3)CC2)C(=O)N2CCC[C@H]2C(=O)N[C@@H](Cc2ccc(O)cc2)C(=O)N[C@@H](CCCNC(=N)N)C(=O)N[C@@H](CCCNC(N)=O)C(=O)N1)C(N)=O` [listing 2 of 2 here] registered an EC50 in data set [7] of 0.0044 µM. In addition, the IC50 in data set [1] (setting [11]) turned out to be 0.0509 µM. For the same compound, the CC50 in data set [8] came to 8.6 µM.

`O=C(O)CCC(=O)N1CCC(NC(=O)C(=O)Nc2ccc(Cl)cc2)CC1`: the half-maximal inhibitory concentration (IC50) in data set [2] and in data set [3] was more than 100 µM throughout. In data set [4], this compound displayed a CC50 of more than 300 µM. For the same compound, the RFU with PM1 was determined as 26.1.

Consider `NC(=O)NCCC[C@@H]1NC(=O)[C@H](CCCN=C(N)N)NC(=O)[C@H](Cc2ccc(O)cc2)NC(=O)[C@@H]2CCCN2C(=O)[C@@H](CCCCNC(=O)CCC(=O)NCCCCCCN2CCC(NC(=O)C(=O)Nc3ccc(Cl)cc3)CC2)NC(=O)[C@H](CCCN=C(N)N)NC(=O)[C@H](CCCNC(N)=O)NC(=O)[C@H](Cc2ccc(O)cc2)NC(=O)[C@@H](NC(=O)[C@H](Cc2ccc3ccccc3c2)NC(=O)[C@H](CCCN=C(N)N)NC(=O)[C@H](CCCN=C(N)N)NC(=O)c2ccc(F)cc2)CSSC[C@@H](C(=O)N[C@@H](CCCN=C(N)N)C(N)=O)NC1=O` [listing 2 of 2 here], for which the “Selectivity Index” value in data set [10] is 219.
